Measured values: publication PMC8524144 (International Journal of Pharmaceutics: X, 2021)

Experiments:
[1] = In vitro stability of hPTH; assay type: physicochemical
In short: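 Peptide (1.0 mg teriparatide acetate per mL in 50 mM Tris, pH 6.5, no SBTI) mixed 1:1 with enzyme-free Tris buffer and incubated at 37 °C with shaking. Samples were taken at 2, 5, 10, 15, 30 and 60 min and quenched with an equal volume of 0.5% TFA. A zero-time mix served as 100%. Peptide was measured by C18 HPLC-UV. Run in duplicate.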

pepsin = conditions: ref Werle et al. (2006); cited from earlier work
trypsin = conditions: ref Werle et al. (2006); cited from earlier work
chymotrypsin = conditions: ref Werle et al. (2006); cited from earlier work
aminopeptidase N = conditions: ref Werle et al. (2006); cited from earlier work
elastase = conditions: ref Werle et al. (2006); cited from earlier work
[2] = test system: membrane-bound peptidases; conditions: ref Werle et al. (2006); cited from earlier work
[3] = SBTI at the levels found in the tested formulations; ref Hernández-Ledesma and Hsieh, 2017; Burshtein et al. 2018b; cited from earlier work
[4] = 50 mM Tris buffer without protease, pH 6.5

Molecule | remaining at 0.25 h, 0.5 mg/mL [1, 4] [%] | remaining at 0.5 h, 0.5 mg/mL [1, 4] [%] | remaining at 1 h, 0.5 mg/mL [1, 4] [%] | stability of hPTH(1–34) alone ([1]; no protease, no SBTI, 50 mM Tris buffer pH 6.5, 37 °C, HPLC-UV, n = 2) | degradation by GIT protease pepsin (pepsin) | degradation by GIT protease trypsin (trypsin) | degradation by GIT protease chymotrypsin (chymotrypsin) | effect of aminopeptidase N on the degradation of hPTH(1–34) (aminopeptidase N) | effect of elastase on the degradation of hPTH(1–34) (elastase) | effect of membrane-bound peptidases on the degradation of hPTH(1–34) [2] | tolerability in human trials [3]
CC[C@H](C)[C@H](NC(=O)[C@H](CCC(=O)O)NC(=O)[C@H](CO)NC(=O)[C@@H](NC(=O)[C@@H](N)CO)C(C)C)C(=O)N[C@@H](CCC(N)=O)C(=O)N[C@@H](CC(C)C)C(=O)N[C@@H](CCSC)C(=O)N[C@@H](Cc1cnc[nH]1)C(=O)N[C@@H](CC(N)=O)C(=O)N[C@@H](CC(C)C)C(=O)NCC(=O)N[C@@H](CCCCN)C(=O)N[C@@H](Cc1cnc[nH]1)C(=O)N[C@@H](CC(C)C)C(=O)N[C@@H](CC(N)=O)C(=O)N[C@@H](CO)C(=O)N[C@@H](CCSC)C(=O)N[C@@H](CCC(=O)O)C(=O)N[C@@H](CCCN=C(N)N)C(=O)N[C@H](C(=O)N[C@@H](CCC(=O)O)C(=O)N[C@@H](Cc1c[nH]c2ccccc12)C(=O)N[C@@H](CC(C)C)C(=O)N[C@@H](CCCN=C(N)N)C(=O)N[C@@H](CCCCN)C(=O)N[C@@H](CCCCN)C(=O)N[C@@H](CC(C)C)C(=O)N[C@@H](CCC(N)=O)C(=O)N[C@@H](CC(=O)O)C(=O)N[C@H](C(=O)N[C@@H](Cc1cnc[nH]1)C(=O)N[C@@H](CC(N)=O)C(=O)N[C@@H](Cc1ccccc1)C(=O)O)C(C)C)C(C)C [hPTH(1–34), teriparatide] | 100 | 100 | 100 | stable for at least one hour | rapidly degraded | rapidly degraded | rapidly degraded | very limited effect | very limited effect | very limited effect | 
soybean trypsin inhibitor [SBTI] |  |  |  |  |  |  |  |  |  |  | well tolerated
